Reference: ChEMBL document CHEMBL3864151, “Discovery of imidazopyridazines as potent Pim-1/2 kinase inhibitors” (Bioorg Med Chem Lett, 2016)

Assays:
[1] = Intrinsic clearance in human liver microsomes at 1 uM after 30 mins by LC-MS HRMS analysis; assay type: ADME; conditions: read-out: CLH
[2] = biological target: Serine/threonine-protein kinase pim-1 (Homo sapiens, UniProt P11309); experiment: Inhibition of recombinant Pim1 (unknown origin) by electrochemiluminescence assay
[3] = biological target: Serine/threonine-protein kinase PIM (Homo sapiens, UniProt P11309+Q9P1W9+Q86V86); experiment: Inhibition of Pim1/2 in human KMS-12 cells assessed as decrease in BAD phosphorylation at Ser112 by Western blot method; assay type: cell-based
[4] = Intrinsic clearance in rat liver microsomes at 1 uM after 30 mins by LC-MS HRMS analysis; assay type: ADME; conditions: read-out: CLH
[5] = biological target: Serine/threonine-protein kinase pim-2 (Homo sapiens, UniProt Q9P1W9); experiment: Inhibition of recombinant Pim2 (unknown origin) by electrochemiluminescence assay
[6] = AUC (0 to infinity) in Sprague-Dawley rat at 5 mg/kg, po; assay type: ADME, organism-based; design: dose 5 mg/kg, route oral, time infinity; conditions: in vivo; for AUC(0-inf): Sprague-Dawley
How it was run: (§1)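 Male Sprague Dawley rats, 3 animals per dosing route, mean values. iv dose 2 mg/kg as a solution in DMSO; po dose 5 mg/kg in 1% Tween 80, 2% HPMC, 97% water/methanesulfonic acid pH 2.2.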

[7] = Clearance in Sprague-Dawley rat at 2 mg/kg, iv; assay type: ADME, organism-based; conditions: in vivo; for clearance: Sprague-Dawley; how it was run: as §1
[8] = Volume of distribution at steady state in Sprague-Dawley rat at 2 mg/kg, iv; assay type: ADME, organism-based; conditions: in vivo, read-out: Vdss; how it was run: as §1
[9] = Mean residence time in Sprague-Dawley rat at 2 mg/kg, iv; assay type: ADME, organism-based; conditions: in vivo; how it was run: as §1
[10] = Oral bioavailability in Sprague-Dawley rat at 5 mg/kg; assay type: ADME, organism-based; conditions: in vivo; for bioavailability: Sprague-Dawley; how it was run: as §1
[11] = Clearance in Sprague-Dawley rat at 2 mg/kg, iv relative to liver blood flow; assay type: ADME, organism-based; conditions: in vivo; how it was run: as §1
[12] = biological target: Voltage-gated inwardly rectifying potassium channel KCNH2 (Homo sapiens, UniProt Q12809); experiment: Inhibition of radiolabeled dofetilide binding to human ERG expressed in HEK293 cells
Chain of Voltage-gated inwardly rectifying potassium channel KCNH2 (Q12809 whole entry): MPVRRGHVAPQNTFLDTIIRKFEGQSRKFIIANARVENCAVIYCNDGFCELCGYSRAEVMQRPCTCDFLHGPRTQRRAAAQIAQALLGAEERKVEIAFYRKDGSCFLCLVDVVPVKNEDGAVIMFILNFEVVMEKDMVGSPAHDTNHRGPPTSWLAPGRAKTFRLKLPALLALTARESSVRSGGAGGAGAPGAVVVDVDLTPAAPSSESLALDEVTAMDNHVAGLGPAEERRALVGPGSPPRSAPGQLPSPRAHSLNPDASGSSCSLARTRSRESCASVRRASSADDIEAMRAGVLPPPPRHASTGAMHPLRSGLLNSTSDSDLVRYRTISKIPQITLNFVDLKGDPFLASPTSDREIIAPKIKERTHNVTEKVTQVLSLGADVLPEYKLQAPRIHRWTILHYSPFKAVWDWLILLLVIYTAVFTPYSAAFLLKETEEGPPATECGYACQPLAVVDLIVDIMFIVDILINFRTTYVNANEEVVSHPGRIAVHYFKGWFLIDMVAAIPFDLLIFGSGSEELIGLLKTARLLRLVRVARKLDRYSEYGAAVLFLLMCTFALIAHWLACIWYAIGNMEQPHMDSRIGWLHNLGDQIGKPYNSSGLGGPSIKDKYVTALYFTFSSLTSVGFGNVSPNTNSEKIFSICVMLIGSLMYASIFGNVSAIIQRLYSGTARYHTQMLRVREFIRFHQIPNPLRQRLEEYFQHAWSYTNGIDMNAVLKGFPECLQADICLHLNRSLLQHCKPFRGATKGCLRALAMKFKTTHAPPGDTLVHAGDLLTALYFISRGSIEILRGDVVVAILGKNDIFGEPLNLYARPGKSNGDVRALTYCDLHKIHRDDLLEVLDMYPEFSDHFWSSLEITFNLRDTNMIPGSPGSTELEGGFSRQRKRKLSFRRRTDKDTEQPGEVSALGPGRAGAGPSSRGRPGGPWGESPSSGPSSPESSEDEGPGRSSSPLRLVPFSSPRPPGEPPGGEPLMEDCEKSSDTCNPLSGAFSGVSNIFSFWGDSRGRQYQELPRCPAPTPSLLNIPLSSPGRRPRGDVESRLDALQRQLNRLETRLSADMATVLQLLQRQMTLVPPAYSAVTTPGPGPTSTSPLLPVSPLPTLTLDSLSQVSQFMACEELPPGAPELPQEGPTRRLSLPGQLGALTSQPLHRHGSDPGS

Chain of Serine/threonine-protein kinase pim-1 (P11309 whole entry): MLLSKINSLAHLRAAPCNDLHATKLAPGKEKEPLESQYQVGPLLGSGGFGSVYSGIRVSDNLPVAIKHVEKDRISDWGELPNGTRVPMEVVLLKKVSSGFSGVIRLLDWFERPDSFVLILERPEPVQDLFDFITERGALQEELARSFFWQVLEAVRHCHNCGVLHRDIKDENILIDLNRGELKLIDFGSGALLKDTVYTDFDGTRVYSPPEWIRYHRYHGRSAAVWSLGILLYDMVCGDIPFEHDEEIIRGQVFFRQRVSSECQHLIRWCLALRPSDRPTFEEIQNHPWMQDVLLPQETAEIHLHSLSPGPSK
Chain of Serine/threonine-protein kinase pim-2 (Q9P1W9 whole entry): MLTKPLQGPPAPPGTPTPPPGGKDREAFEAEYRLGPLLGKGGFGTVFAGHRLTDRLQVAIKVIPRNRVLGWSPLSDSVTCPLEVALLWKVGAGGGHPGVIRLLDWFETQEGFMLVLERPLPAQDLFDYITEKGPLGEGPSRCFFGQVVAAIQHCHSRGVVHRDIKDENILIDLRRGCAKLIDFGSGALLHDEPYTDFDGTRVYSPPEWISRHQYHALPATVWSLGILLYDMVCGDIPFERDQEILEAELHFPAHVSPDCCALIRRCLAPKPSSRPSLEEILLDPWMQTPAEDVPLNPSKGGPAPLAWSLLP

microsomal CLint at 1 µM [1] | IC50 [2] | IC50 [3] | microsomal CLint at 1 µM [4] | SMILES | further results
90 µL/min/mg | – | 2668 nM | 122 µL/min/mg | N[C@H]1CCCN(c2ccncc2Nc2ncc3ccc(-c4ccccc4Cl)nn23)C1 | IC50 [5]: 3.4 nM
28 µL/min/mg | – | > 15800 nM | 110 µL/min/mg | N[C@H]1CCCN(c2ncncc2Nc2ncc3ccc(-c4c(F)cccc4F)nn23)C1 | –
18 µL/min/mg | – | – | 27 µL/min/mg | N[C@H]1CCCN(c2ccncc2Nc2ncc3ccc(Cl)nn23)C1 | –
– | 65 nM | – | – | N[C@H]1CCCN(c2ccnc(NC(=O)c3c[nH]c4ccc(-c5ccccc5F)nc34)c2)C1 | IC50 [5]: 314 nM
100 µL/min/mg | 1.8 nM | 5007 nM | 260 µL/min/mg | N[C@H]1CCCN(c2ccncc2Nc2ncc3ccc(-c4ccc(Cl)cc4Cl)nn23)C1 | –
28 µL/min/mg | 56 nM | – | 167 µL/min/mg | N[C@H]1CCCN(c2sncc2Nc2ncc3ccc(-c4c(F)cccc4F)nn23)C1 | IC50 [5]: 148 nM
33 µL/min/mg | – | – | 91 µL/min/mg | C[C@@H]1C[C@H](N)CN(c2ccncc2Nc2ncc3ccc(-c4ncccc4F)nn23)C1 | AUC(0-inf) [6]: 3.2 µM·h; clearance [7]: 26.7 mL/min/kg; Vd [8]: 6.7 L/kg; MRT [9]: 4.3 h; bioavailability [10]: 60%
66 µL/min/mg | – | – | 185 µL/min/mg | CN[C@H]1CCCN(c2ccncc2Nc2ncc3ccc(-c4c(F)cccc4F)nn23)C1 | –
82 µL/min/mg | – | 3440 nM | 63 µL/min/mg | N[C@H]1CCCN(c2ccccc2Nc2ncc3ccc(-c4c(F)cccc4F)nn23)C1 | –
90 µL/min/mg | – | – | 280 µL/min/mg | N[C@@H]1CCCN(c2ccncc2Nc2ncc3ccc(-c4c(F)cccc4F)nn23)C1 | –
< 10 µL/min/mg | 3.7 nM | 5120 nM | 106 µL/min/mg | N[C@H]1CCC[C@@H](c2ccncc2Nc2ncc3ccc(-c4c(F)cccc4F)nn23)C1 (racemic) | –
15 µL/min/mg | – | – | < 14 µL/min/mg | N[C@H]1CCN(c2ccncc2Nc2ncc3ccc(-c4c(F)cccc4F)nn23)C1 | –
91 µL/min/mg | – | – | 311 µL/min/mg | C[C@]1(N)CCCN(c2ccncc2Nc2ncc3ccc(-c4c(F)cccc4F)nn23)C1 (racemic) | –
111 µL/min/mg | – | – | 347 µL/min/mg | C[C@H]1C[C@H](N)CN(c2ccncc2Nc2ncc3ccc(-c4c(F)cccc4F)nn23)C1 | –
472 µL/min/mg | 2.9 nM | 4807 nM | > 399 µL/min/mg | O[C@H]1CCCN(c2ccncc2Nc2ncc3ccc(-c4c(F)cccc4F)nn23)C1 | –
399 µL/min/mg | – | – | > 399 µL/min/mg | Fc1cccc(F)c1-c1ccc2cnc(Nc3cnccc3N3CCCCC3)n2n1 | –
< 10 µL/min/mg | – | 1760 nM | < 10 µL/min/mg | N[C@H]1CCCN(c2ccncc2Nc2ncc3ccc(-c4ccccn4)nn23)C1 | –
443 µL/min/mg | – | – | > 399 µL/min/mg | N[C@@H]1CN(c2ccncc2Nc2ncc3ccc(-c4c(F)cccc4F)nn23)CC[C@H]1F | –
71 µL/min/mg | – | – | 194 µL/min/mg | C[C@@H]1CC[C@H](N)CN1c1ccncc1Nc1ncc2ccc(-c3cccc(F)n3)nn12 | –
31 µL/min/mg | 0.38 nM | 1761 nM | 132 µL/min/mg | N[C@H]1CCCN(c2ccncc2Nc2ncc3ccc(-c4ccc(F)cc4F)nn23)C1 | IC50 [5]: 3.1 nM
79 µL/min/mg | – | – | 344 µL/min/mg | C[C@@H]1[C@@H](N)CCCN1c1ccncc1Nc1ncc2ccc(-c3c(F)cccc3F)nn12 | –
67 µL/min/mg | – | – | 61 µL/min/mg | N[C@H]1CCCN(c2cnccc2Nc2ncc3ccc(-c4c(F)cccc4F)nn23)C1 | –
27 µL/min/mg | – | 602 nM | 54 µL/min/mg | N[C@H]1CCCN(c2ccncc2Nc2ncc3ccc(-c4nccs4)nn23)C1 | IC50 [5]: 2.9 nM
34 µL/min/mg | 0.23 nM | 6599 nM | 39 µL/min/mg | N[C@H]1CCCN(c2ccncc2Nc2ncc3ccc(-c4cccnc4F)nn23)C1 | –
51 µL/min/mg | 0.78 nM | 983 nM | 143 µL/min/mg | N[C@H]1C[C@@H](F)CN(c2ccncc2Nc2ncc3ccc(-c4c(F)cccc4F)nn23)C1 | –
36 µL/min/mg | – | – | 40 µL/min/mg | N[C@H]1CCCN(c2ccncc2Nc2ncc3ccc(-c4ncccc4F)nn23)C1 | AUC(0-inf) [6]: 7.3 µM·h; clearance [7]: 11.7 mL/min/kg; CL [11]: 21%; Vd [8]: 3.3 L/kg; MRT [9]: 4.1 h; bioavailability [10]: 28%
80 µL/min/mg | – | – | 477 µL/min/mg | C[C@H]1CC[C@H](N)CN1c1ccncc1Nc1ncc2ccc(-c3c(F)cccc3F)nn12 | –
203 µL/min/mg | – | – | > 399 µL/min/mg | C[C@@H]1CC[C@H](N)CN1c1ccncc1Nc1ncc2ccc(-c3c(F)cccc3F)nn12 | IC50 [12]: 19.7 µM; AUC(0-inf) [6]: 3.3 µM·h; clearance [7]: 91.7 mL/min/kg; Vd [8]: 21.7 L/kg; MRT [9]: 4 h; bioavailability [10]: 141%
– | – | – | 312 µL/min/mg | C[C@H]1[C@@H](N)CCCN1c1ccncc1Nc1ncc2ccc(-c3c(F)cccc3F)nn12 | –
48 µL/min/mg | 0.23 nM | 1536 nM | 120 µL/min/mg | N[C@H]1CCCN(c2ccncc2Nc2ncc3ccc(-c4ccccc4F)nn23)C1 | IC50 [5]: 1.6 nM

SMILES | microsomal CLint at 1 µM [1] | IC50 [2] | IC50 [3] | microsomal CLint at 1 µM [4] | further results
C[C@H]1CCN(c2ccncc2Nc2ncc3ccc(-c4c(F)cccc4F)nn23)C[C@H]1N | 130 µL/min/mg | 0.26 nM | 2982 nM | > 399 µL/min/mg | –
C[C@@H]1CCN(c2ccncc2Nc2ncc3ccc(-c4c(F)cccc4F)nn23)C[C@H]1N | 71 µL/min/mg | 0.035 nM | 212 nM | 219 µL/min/mg | IC50 [5]: 0.18 nM
N[C@H]1CCCN(c2ccncc2Nc2ncc3ccc(-c4c(F)cccc4F)nn23)C1 | 66 µL/min/mg | 0.07 to 0.1 nM | 403 nM | 130 µL/min/mg | AUC [6]: 3.7 µM·h; CL [7]: 1.4 L/h/kg; CL [11]: 40%; Vd [8]: 7.9 L/kg; MRT [9]: 5.6 h; F [10]: 16%
